Assay outcomes deposited in PubChem by several laboratories.
Hits are enriched below; roughly 2% of the tested compounds scored in any of these assays.
TPT1 inhibitor – C. albicans TPT1 enzyme inhibition; recombinant caTPT1, FP RNA substrate dephosphorylation; inhibition, % at 5 µM; hit rate 0.81% among 300,000;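 active = inhibition above the mean of all tested compounds plus 3 SD, set per screening campaign, cut at about 24% in these data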;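 also: plate controls were DMSO alone for no effect and ferristatin control at 100 nM for full effect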
CSN inh – CSN deneddylation inhibition | inhibition, % at 12.5 µM | Purified CSN, SCF-Nedd8-OG deneddylation, fluorescence polarization | hit rate 0.38% among 360,000 | Q92905;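 active = pattern-corrected inhibition above about 35%, with an unprinted fluorescence ratio check between 0.5 and 1.5, limit read from the data, passing the limit was not always enough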;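 also: 0% = enzyme with substrate and 100% = substrate without enzyme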
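assay system = purified human Csn5 enzyme expressed in HEK293T cells | amount = 0.24 nM enzyme | buffer or medium = Tris/NaCl/DTT buffer, pH 7.5 | reagent = 10 nM SCFSkp2-Nedd8OG | compound = one concentration, 12.5 µM, 0.25% DMSO | times = 90 min reaction at room temperature | signal = FP | read-out basis = % inhibition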
SENP1 FRET inh – SENP1 (human) catalytic domain inhibition. Q9P0U3. recombinant SENP1 catalytic domain, CyPet-SUMO1-YPet FRET cleavage. inhibition, % at 10 µM. hit rate 0.21% among 360,000. AID 624204;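 active = inhibition at least 30% at 10 µM, raw YFP signal under a set limit, fluorescence ratio 0.5 to 1.5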;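 also: 0% = enzyme with DMSO and 100% = no enzyme wells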
Target sequence (Q9P0U3 419-644 limits assumed): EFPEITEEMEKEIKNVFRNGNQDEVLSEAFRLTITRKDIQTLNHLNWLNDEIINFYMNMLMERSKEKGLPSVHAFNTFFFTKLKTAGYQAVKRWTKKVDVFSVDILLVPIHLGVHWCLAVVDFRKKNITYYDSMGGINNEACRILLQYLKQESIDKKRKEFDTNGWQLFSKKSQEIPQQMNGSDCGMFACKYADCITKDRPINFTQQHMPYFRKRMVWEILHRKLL
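Material – human SENP1 catalytic domain · Input – SENP1 enzyme, 20 pM final · Compound dosing – single concentration of 10 µM compound, 0.5% DMSO final · Timing – enzyme reaction for 50 min at room temperature, dark · Measured by – FRET fluorescence in CFP and YFP emission channels · Control set – no-enzyme wells low, DMSO-plus-enzyme wells high control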
ATG4B inh – inhibitors of human ATG4B cysteine protease | Q9Y4P1 | ATG4B cleavage of LC3-PLA2, NBD-HPC fluorescence, 1 h | inhibition, % at 8.33 µM | hit rate 0.51% among 340,000 | AID 504462; in the data active = inhibition above about 40%
Target sequence (Q9Y4P1 whole entry, looked up): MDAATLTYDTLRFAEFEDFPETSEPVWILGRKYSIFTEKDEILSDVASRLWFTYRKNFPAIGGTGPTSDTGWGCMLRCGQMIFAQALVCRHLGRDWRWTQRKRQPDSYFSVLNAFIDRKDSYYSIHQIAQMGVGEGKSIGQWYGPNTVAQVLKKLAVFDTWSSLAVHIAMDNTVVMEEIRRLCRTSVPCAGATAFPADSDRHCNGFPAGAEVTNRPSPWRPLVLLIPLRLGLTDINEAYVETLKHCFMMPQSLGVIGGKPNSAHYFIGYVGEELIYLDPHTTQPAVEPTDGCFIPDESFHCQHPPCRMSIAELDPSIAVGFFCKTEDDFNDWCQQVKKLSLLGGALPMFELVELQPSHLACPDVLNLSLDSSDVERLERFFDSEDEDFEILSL
HNF4A DNA FP – change in binding of human HNF4 alpha to DNA; hit rate 0.3% among 360,000; activity change, % at 10 µM; P41235; AID 1224865; HNF4a-FITC DNA binding, fluorescence polarization, 1 h; in the data active = activity change above about 30%, passing the limit was not always enough
Rpn11 block – Rpn11 (human) deubiquitinase inhibition; AID 588493; O00487; inhibition, % at 20 µM; hit rate 0.59% among 360,000; human 26S proteasome, Ub4-pepOG fluorescence polarization; 20S core pre-blocked with epoxomicin;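 active = inhibition at 20 µM, scaled to each plate's controls, above about 33%, limit read from the data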
TPT1 inh confirm – TPT1 (C. albicans) inhibition, confirmation; inhibition, % at 5 µM; shares compounds with TPT1 inhibitor; hit rate 74% among 2,400; AID 2149; recombinant caTPT1, fluorescence polarization, RNase T1 coupled;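 active = inhibition above the primary screen limit, the mean inhibition of all tested compounds plus 3 SD, cut at about 25% in these data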
RNase T1 inh – blocks Aspergillus oryzae RNase T1, a TPT1 counter-screen; hit rate 83% among 2,400; shares compounds with TPT1 inhibitor; RNase T1 cleavage, fluorescence polarization, 1536-well; inhibition, % at 5 µM;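 active = inhibition above the solvent-only control well mean plus 3 SD, limit set per screening run, cut at about 23% in these data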;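 also: plate controls were DMSO wells with enzyme for no effect and wells without RNase T1 for full effect; inhibitors block cleavage so intact labeled substrate keeps polarization high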
Target sequence (P00651 whole entry, looked up): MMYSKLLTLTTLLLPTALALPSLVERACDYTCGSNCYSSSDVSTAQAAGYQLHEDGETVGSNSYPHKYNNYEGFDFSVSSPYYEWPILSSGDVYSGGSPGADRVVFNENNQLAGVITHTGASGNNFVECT
* marks the source's active call; other numbers are inactive results; nt = not tested or not shown.

SMILES | TPT1 inhibitor | CSN inh | SENP1 FRET inh | ATG4B inh | HNF4A DNA FP | Rpn11 block | TPT1 inh confirm | RNase T1 inh
O=C(Nc1sc2c(c1C(=O)O)CCCC2)c1ccccc1Cl | 0.2 | 1.6 | -0.3 | 37.9 | -3.8 | -2.2 | nt | nt
O=C(c1ccc(CS(=O)Cc2ccccc2Cl)o1)N1CCN(C2CCCCC2)CC1 (stereo not given) | 117.2* | -5.4 | 0.1 | -5.9 | -2.1 | -6.7 | 7.2 | 4.4
COC(=O)c1ccccc1NC(=O)Cn1c(CCC(=O)O)ccc1-c1cccs1 | 31.9* | 2.4 | -3.8 | -11.9 | -0.6 | 9.7 | 21.2 | 32.2*
CSc1cccc(NC(=O)c2cccc3cccnc23)c1 | 6.5 | 0.9 | -3.5 | -11.4 | 0.6 | 6.8 | nt | nt
Nc1c(C(=O)Nc2ccc(Br)cc2)sc2nc(-c3ccco3)ccc12 | 24.5* | 34.4 | -22.4 | 13.3 | 9.4 | 33.4 | 35.3* | 44.3*
CN(C)c1ccc(-c2csc(C(O)(c3ccccc3)C(F)(F)F)n2)cc1 (stereo not given) | nt | -6.2 | 1.3 | nt | 1.9 | 2.4 | nt | nt
Clc1ccc(Cn2c(/C=C/c3ccco3)nc3ccccc32)cc1 | 29.1* | 29.7 | -25.3 | 7.1 | 25.4 | nt | 33.7* | 46.4*
CCN(CC)c1ccc(/C=C2\CCC(/C=C(/C#N)C(=O)Nc3ccccc3F)=C2N2CCOCC2)cc1 | nt | 12.3 | -6.9 | 2.2 | 8.8 | 10.8 | nt | nt
COc1ccc(N/C=C\C(=O)c2ccc(Br)cc2)cc1OC | 33.6* | 52.9* | -23.3 | 0.9 | 123.3 | nt | 50.0* | 60.0*
CCOC(=O)CCCCCC(=O)Nc1ccc2c(c1)C(=O)N([C@H](C)CO)C[C@@H](C)[C@H](CN(C)Cc1ccc3c(c1)OCO3)O2 | nt | -2.6 | 2.8 | -19.5 | 0.8 | -2.1 | nt | nt
CCOC(=O)c1c(CC(C)C)csc1/N=C/C1C(=O)CCCC1=O | 126.2* | 17.0 | -81.2 | 2.4 | 2.9 | 14.1 | 14.6 | 20.0
Cn1c(CSCc2ccccc2Cl)n[nH]c1=S | -0.1 | -0.6 | 1.7 | 1.0 | 1.6 | 1.2 | nt | nt
O=C(NCc1ccccc1C(F)(F)F)c1cccc2c1C(=O)c1ccc(N3CCOCC3)cc1S2(=O)=O | nt | 32.0 | -29.4 | -1.6 | 16.5 | 12.1 | nt | nt
O=C(Nc1ccc(S(=O)(=O)Nc2nccs2)cc1)c1ccc(=O)[nH]c1 | 35.6* | 15.7 | -30.4 | -1.1 | -1.7 | 26.2 | 37.4* | 50.9*
CN(c1ccccc1)S(=O)(=O)c1cccc(NC(=O)CN2CCCc3ccccc32)c1 | 37.1* | 4.7 | -3.7 | 8.7 | 10.1 | 32.0 | 25.0* | 37.0*
OCC[n+]1ccc(/C=C/c2c[nH]c3ccccc23)cc1 | 57.2* | 85.4 | -23.0 | -16.5 | 103.3 | nt | 59.3* | 64.7*
CCOc1cccc(OCCOCCNC(C)(C)C)c1 | 37.8* | 0.9 | -0.7 | -4.2 | 3.8 | 0.5 | 7.6 | 9.7
CCN1/C(=C/c2ccc3ccccc3[n+]2CCCS(=O)(=O)[O-])C=Cc2cc(C)ccc21 | nt | 9.3 | 2.2 | 5.2 | 7.3 | 13.6 | nt | nt
CCN(CC)c1ccc2cc(/C(N)=N/NC(=O)c3cccs3)c(=O)oc2c1 | 87.1* | nt | nt | nt | nt | nt | 108.0* | 111.6*
NS(=O)(=O)c1ccc(N/C=C\C(=O)c2ccc(F)cc2)cc1 | 3.0 | -1.0 | -55.3 | -1.3 | 1.3 | -5.9 | nt | nt
Nc1nc(N)c2ncc(C(=O)CCc3ccccc3)nc2n1 | 41.0* | -19.1 | -30.1 | 0.9 | 5.1 | 22.5 | 43.6* | 56.2*
CCN(CC)c1ccc2cc(C(N)=O)c(=N)oc2c1 | 72.8* | -89.9 | -21.9 | -15.5 | -22.3 | nt | 70.9* | 75.4*
O=C(c1ccco1)[C@@H]1[C@@H]2C(=O)N(c3ccccc3)C(=O)[C@@H]2C2c3ccccc3C=CN21 (stereo not given in full) | -24.9 | 0.8 | -24.7 | 11.6 | -17.3 | -40.7 | nt | nt
CC(C)C[C@H]1CNC(=S)N1C[C@H]1CCCN1C[C@H](Cc1ccc(O)cc1)N1C[C@H](CC(C)C)N(CCc2ccccc2)C1=S | nt | 1.5 | 1.3 | nt | -1.4 | 1.9 | nt | nt
Nc1ccn([C@@H]2O[C@H](CNC(=O)[C@@H](N)CSCc3ccccc3)[C@@H](O)[C@H]2O)c(=O)n1 | nt | 0.5 | 4.2 | nt | 3.5 | -0.8 | nt | nt
SMILES | TPT1 inhibitor | CSN inh | SENP1 FRET inh | ATG4B inh | HNF4A DNA FP | Rpn11 block | TPT1 inh confirm | RNase T1 inh
Cc1ccc2nc(Cl)c(/C=N/Nc3ccc(C(=O)O)cc3)cc2c1 | 29.9* | 4.9 | -32.7 | -0.4 | 0.4 | 11.1 | 36.1* | 47.0*
CC(=O)c1ccc(NC(=O)NC2CCCc3ccccc32)cc1 (stereo not given) | -3.3 | -2.8 | -0.3 | 39.9 | 3.4 | -1.6 | nt | nt
COC(=O)[C@H](Cc1ccccc1)NC(=O)/C=C/[C@H]1O[C@@H](n2cc(C)c(=O)[nH]c2=O)C[C@@H]1O | nt | 2.2 | -1.1 | nt | -0.7 | -0.9 | nt | nt
CC(C)c1ccc(/C=C2\Oc3c(ccc(O)c3CN3CCN(C)CC3)C2=O)cc1 | 36.8* | 7.3 | -23.3 | 4.1 | 4.8 | 12.5 | 40.0* | 51.0*
O=C1SC(SCc2ccccc2)=N/C1=C\c1ccco1 | 2.5 | 15.8 | -21.1 | 38.6 | -4.5 | 6.5 | nt | nt
O=C(Nc1nc2c(s1)CN(Cc1ccccc1)CC2)c1cccc(S(=O)(=O)N2CCc3ccccc32)c1 | 125.2* | 29.9 | -18.4 | 4.9 | 46.6 | 2.0 | 93.7* | 93.6*
CN1C2CCC1/C(=C/c1cccn1C)C(=O)/C2=C\c1cccn1C | 121.4* | -31.2 | -25.0 | -25.5 | 138.1 | nt | 123.3* | 117.1*
Cc1ccc(SC(C)C(=O)Nc2ccccc2-c2ccccc2)cc1 (stereo not given) | -5.6 | -3.7 | 1.0 | 30.6 | -0.1 | 0.2 | nt | nt
CCOC(=O)c1sc(-c2ccc(F)cc2)cc1NC(=O)Nc1ccccc1OC | -3.1 | -9.2 | -0.1 | -4.7 | 1.1 | 3.9 | nt | nt
CCN(C[C@H]1N[C@@](Cc2ccccc2)(C(=O)OC)[C@H]2C(=O)N(C)C(=O)[C@@H]12)C(=O)Nc1ccc(C(F)(F)F)cc1 | nt | -1.0 | 1.6 | -13.1 | 0.4 | 2.0 | nt | nt
OCc1cccc(-c2csc(C(O)c3ccccc3)n2)c1 (stereo not given) | nt | -0.1 | 1.0 | nt | -1.4 | -2.1 | nt | nt
Cc1cc(N2C(=O)C(O)=C(C(=O)c3cc4ccccc4o3)C2c2cccs2)no1 (stereo not given) | 40.8* | 10.2 | -22.3 | -3.5 | 7.0 | 15.0 | 29.9* | 39.5*
CCOc1ccccc1NC(=O)c1cc2ccccc2oc1=O | -3.0 | 5.7 | 5.2 | -6.5 | 3.6 | -3.2 | nt | nt
O=C(Cn1c2[n+](c3ccc(C(F)(F)F)cc31)CCCCC2)Nc1ccccc1 | -0.2 | -4.8 | -2.9 | 7.2 | 2.0 | -9.3 | nt | nt
CCc1ccc(C2CC3C(CN2S(=O)(=O)c2ccc(C)cc2)[C@@H](O)C[C@@H](c2ccc(CC)cc2)N3S(=O)(=O)c2ccc(C)cc2)cc1 (stereo not given in full) | nt | 4.7 | 3.7 | nt | -2.0 | nt | nt | nt
Cc1csc(NC(=O)C2COc3ccccc3O2)n1 (stereo not given) | 0.1 | 0.7 | -0.8 | 7.2 | 3.5 | 5.5 | nt | nt
